Only some compounds are listed: those with a hit (about 3.7% of all), similar ones and a draw of the others.
KCNK9 inh = KCNK9 potassium channel inhibitors, primary screen, HEK293 cells, thallium flux | Potassium channel subfamily K member 9 (Homo sapiens), Q9NPC2 | FluxOR thallium flux fluorescence; active compounds read low | B-score at 10 µM | hit rate 1.2% among 310,000 | AID 488922, 2010;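 active means ratio B-score over 3 SD below the library mean, with starting fluorescence within 5 SD of its mean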;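 further: negative B-score means less thallium flux so channel inhibition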
KCNK3 block = human KCNK3 channel inhibitors, primary screen, CHO cells, FluxOR thallium flux, B-score. B-score at 10 µM. AID 602410, 2012. FluxOR fluorescence; active compounds read low. hit rate 0.84% among 340,000;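 active means B-score under library mean minus 4 SD, starting fluorescence ratio at most library mean plus 5 SD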;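 further: more negative B-score means stronger inhibition of thallium flux through KCNK3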
hERG protect = hERG rescue from dofetilide block, primary screen, cell-based, CHO-hERG, FluxOR thallium flux, dofetilide IC70; Voltage-gated inwardly rectifying potassium channel KCNH2 (Homo sapiens), Q12809; dofetilide IC70 present; activation (rescue from dofetilide block), less the hit threshold, % at 10 µM; hit rate 0.51% among 310,000;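 active means activation above the mean of controls blocked by dofetilide plus 5 SD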;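 further: thallium influx through hERG after potassium depolarization seen as dye fluorescence rise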
Kir21 inh = inhibitors of mouse Kir2.1 inward-rectifier potassium channel; Inward rectifier potassium channel 2 (Mus musculus), P35561; HEK293-Kir2.1, FluxOR thallium flux fluorescence; active compounds read low; B-score at 10 µM; hit rate 0.85% among 310,000; AID 1672, 2009;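 active means fluorescence ratio B-score at or below minus 3 SD of library scores, with starting-brightness B-score within 2 SD, cut at about -4.2 in these data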;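 further: channel flux triggered by added potassium and thallium sulfate stimulus; B-score of peak minus minimum fluorescence over baseline after thallium stimulus; more negative B-score means stronger Kir2.1 block with less thallium influx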
Target sequence (P35561 whole entry, looked up): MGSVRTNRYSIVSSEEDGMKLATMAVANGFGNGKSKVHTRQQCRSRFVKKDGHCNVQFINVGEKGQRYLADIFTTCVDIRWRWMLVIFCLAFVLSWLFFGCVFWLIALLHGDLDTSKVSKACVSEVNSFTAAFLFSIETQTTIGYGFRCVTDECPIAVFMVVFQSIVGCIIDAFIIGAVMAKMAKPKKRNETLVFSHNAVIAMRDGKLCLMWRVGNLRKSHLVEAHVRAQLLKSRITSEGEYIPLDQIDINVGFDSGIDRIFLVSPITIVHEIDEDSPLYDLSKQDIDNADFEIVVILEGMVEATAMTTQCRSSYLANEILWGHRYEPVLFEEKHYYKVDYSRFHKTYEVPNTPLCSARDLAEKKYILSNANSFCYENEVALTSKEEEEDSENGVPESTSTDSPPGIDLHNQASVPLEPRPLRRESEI
KCNQ1 inh = inhibitors of human KCNQ1 channel, primary screen, cell-based, thallium flux, high-throughput | Potassium voltage-gated channel subfamily KQT member 1 (Homo sapiens), P51787 | CHO-K1 KCNQ1, FluxOR thallium flux fluorescence; active compounds read high | B-score at 10 µM | hit rate 1.3% among 310,000 | AID 2642, 2010;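 active means compounds whose thallium flux B-score, printed positive for inhibition, exceeds three library SD while starting fluorescence stays within three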;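 further: channel opened by potassium depolarization with thallium stimulus after 20 min compound exposure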
KCNQ1 pot = potentiators or activators of KCNQ1 channel, primary screen, cell-based, thallium flux, high-throughput; B-score at 10 µM; Potassium voltage-gated channel subfamily KQT member 1 (Homo sapiens), P51787; hit rate 0.35% among 310,000; CHO-K1 KCNQ1, thallium flux FluxOR fluorescence; active compounds read high;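 active means fluorescence ratio B-score, a plate-corrected score, at least three library SD, with initial intensity B-score within 5 SD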
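System: CHO-K1 cells stably expressing KCNQ1 / Medium: assay buffer for compound exposure, DMSO matched across wells / Reagent: thallium- and potassium-containing depolarizing buffer / Compound: one concentration, matched DMSO / Incubation: 20 min compound pretreatment at room temperature / Measured by: kinetic FluxOR fluorescence, 10 s baseline plus 110 s post-stimulus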
KCNK9 block conf = KCNK9 potassium channel inhibitors, confirmation, HEK293 cells, thallium flux, duplicate. shares compounds with KCNK9 inh. FluxOR thallium flux fluorescence. inhibition, % at 10 µM. hit rate 43% among 4,900. AID 492992, 2010;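 active means thallium signal inhibited by more than 5 SD of the compound-free buffer control wells, on both duplicate plates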
Kir21 sel = mouse Kir2.1 channel inhibition, confirmation, selectivity assay for KCNK9 modulator project, cell-based, HEK293, thallium flux; shares compounds with KCNK9 inh; AID 492993, 2010; inhibition, % at 10 µM; Kir2.1 cells, FluxOR thallium flux fluorescence; hit rate 4% among 4,900;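 active means thallium signal drop more than 5 SD beyond the mean of the no-compound control wells, seen in both duplicate plates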;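 further: signal is fluorescence rise after thallium addition divided by baseline fluorescence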
KCNK9 uninduced = thallium flux in non-induced HEK293 cells, confirmation, counter-screen for KCNK9 inhibitor project, cell-based, second counter screen, non-induced KCNK9-HEK293; shares compounds with KCNK9 inh; FluxOR thallium flux; inhibition, % at 10 µM; hit rate 40% among 4,900;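 active means thallium signal drop beyond 5 SD of the untreated control mean, on both duplicate plates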
Numbers stand for hits; - = inactive; . = no result given.

SMILES	KCNK9 inh	KCNK3 block	hERG protect	Kir21 inh	KCNQ1 inh	KCNQ1 pot	KCNK9 block conf	Kir21 sel	KCNK9 uninduced
CC1CCN(C(=S)c2cn(Cc3ccc(F)cc3)c3ccccc23)CC1	-11	-	-	-	-	-	44%	-	38%
Cc1cccc(C(=O)N/N=C/c2coc3ccccc3c2=O)c1	-	-	-	-	-	-	.	.	.
O=C(Nc1ccccc1Cl)c1cc2ccccc2o/c1=N\O	-	-	-	-	-	-	.	.	.
COc1ccccc1NC(=O)Nc1sccc1-c1nc2ccccc2s1	-13	-	-	-	-	-	70%	-	40%
Cc1cccc(C(=O)Nc2cccc3c2CCCC3)c1	-	-	-	-	-	-	.	.	.
COc1cc(C)ccc1OCC(=O)OCC(=O)NCC1CCCCC1	.	-	.	.	.	.	.	.	.
COC(=O)c1sccc1NC(=S)N1CC(C)CC(C)C1 (stereo not given)	-	-	-	-	-	-	-	-	28%
CCOc1ccccc1N/C=C/C(=O)C(C)(C)C	-	-	-	-	-	-	-	-	-
CSc1ccc(/C=N/N2CCN(Cc3ccc(C)cc3C)CC2)cc1	-	-	-	-	-	-	-	-	-
COc1ccc(CNC(=O)CN(c2cc(C)cc(C)c2)S(=O)(=O)c2c(C)noc2C)cc1	-8.6	-	-	-	-	-	-	-	-
O=C(CSc1ccc(Cl)cc1)NC1CCCc2ccccc21 (stereo not given)	-	-	-	-	-	-	.	.	.
COC1OC2COC(c3ccccc3)OC2C(O)C1NC(=O)c1ccccc1 (stereo not given)	.	-	.	.	.	.	.	.	.
O=C(Nc1ccc(Nc2ccccc2)cc1)c1ccc(Cl)cc1	-	-	-	-	-	-	.	.	.
CC1CC(C)CN(C(=O)c2ccc(S(=O)(=O)N3CC(C)CC(C)C3)cc2)C1 (stereo not given)	-	-	-	-	-	-	-	-	-
Cc1nnc(SCC(=O)Nc2cc(C(N)=O)cc(C(N)=O)c2)n1-c1ccccc1	-	-	-	-	-	-	.	.	.
Cc1cc(C)cc(CC(Cc2nc3ccccc3[nH]2)c2nc3ccccc3[nH]2)c1 (stereo not given)	-8.1	-	-	-	12	-	29%	-	37%
O=C(O)CC1(CC(=O)NCc2ccc(C(F)(F)F)cc2)CCCCC1	-	-	-	-	-	-	.	.	.
CCCN(CC(=O)Nc1ccc(F)c(F)c1F)C(=O)Cc1ccc(S(=O)(=O)N2CCOCC2)s1	.	-	.	.	.	.	.	.	.
Cn1c(Oc2ccc(F)cc2)c(C=O)c2ccccc21	-	-	-	-	-	-	.	.	.
Cc1ccc(C2=Nc3ccccc3SC(c3cccc([N+](=O)[O-])c3)C2)cc1 (stereo not given)	-13	-13	-	-	-	-	71%	-	40%
Cn1c(SSc2ccc(-c3cccnc3)n2C)ccc1-c1cccnc1	.	-	.	.	.	.	.	.	.
C=CCn1c(SCC2CCCCO2)nc2sc(CC)cc2c1=O (stereo not given)	-	-	-	-	-	-	-	-	33.5%
Cc1ccc(Cc2nnc3n(-c4ccccc4)nc(C(=O)c4ccccc4)n3c2=O)cc1	-	-	-	-	-	-	-	-	-
COc1ccccc1N1CCN(C(c2ccccc2Cl)c2nnnn2C(C)(C)C)CC1 (stereo not given)	.	-	.	.	.	.	.	.	.
CC(NCC(=O)Nc1cc(S(=O)(=O)N2CCCCCC2)ccc1Cl)c1ccccc1 (stereo not given)	-	-	-	-	-	-	-	-	-
SMILES	KCNK9 inh	KCNK3 block	hERG protect	Kir21 inh	KCNQ1 inh	KCNQ1 pot	KCNK9 block conf	Kir21 sel	KCNK9 uninduced
CS(=O)(=O)Nc1ccccc1C(=O)NCCSc1ccc(Cl)cc1	-	-	-	-	-	-	.	.	.
O=C(COc1ccc(Cl)cc1)OCC(=O)c1ccc[nH]1	.	-	.	.	.	.	.	.	.
CCN(CC)c1ccc(/C=N/Nc2ccccc2)c(O)c1	-	-	-	-	-	-	.	.	.
CC(=O)c1cc(CC=C(C)C)c(O)cc1O	-8.6	-	-	-	-	-	27%	-	-
CC(C)(C)c1ccc(C(=O)CC(Sc2ccc(Cl)cc2)C(=O)O)cc1 (stereo not given)	-	-	-	-	-	-	-	-	-
CC(C)Oc1cccc(C(=O)C2CCCN(Cc3cnc(N4CCCC4)s3)C2)c1 (stereo not given)	-	-	-	-	-	-	-	-	-
CCN(CC)C(=O)Cn1cc(C(=O)C(=O)N2CCN(C)CC2)c2ccccc21	-	-	-	-	-	-	.	.	.
COc1cc2c(c(NC(C)=O)c1)N(C(C)=O)CCC2	.	-	.	.	.	.	.	.	.
O=C1C2=C(CCCC2)C(=O)N1c1cccc(OCCBr)c1	-	-	-	-	-	-	.	.	.
CC[C@@]1(C(=O)OC)N[C@H](CN(C)C(=O)Nc2ccc(C)cc2)[C@@H]2C(=O)N(C)C(=O)[C@@H]21	.	-	.	.	.	.	.	.	.
COC(=O)CNC(c1ccccc1)c1cc(Br)ccc1NC(=O)CNC(=O)OCc1ccccc1 (stereo not given)	-15	-	-	-	-	-	64%	-	32%
C=CCOC(=O)c1ccccc1C(=O)OCC1CO1 (stereo not given)	.	-	.	.	.	.	.	.	.
O=C(c1ccc(-c2cccc(C(F)(F)F)c2)o1)N1CCN(c2ccccc2O)CC1	-8.5	-	-	-	-	-	50%	-	-
CCCN(CCC)S(=O)(=O)c1ccc2c(c1)CCCN2C(C)=O	-	-	-	-	-	-	.	.	.
C/C(=N\Nc1nc(C(C)(C)C)cs1)c1ccccc1	-	-	-	-	-	-	-	-	-
COC(=O)C1=C(C)N(C)C(C)=C(C(=O)OC)C1c1ccncc1	-	-	-	-	-	-	.	.	.
COc1ccc(Cc2c(N)nc(C)nc2N)cc1	-	-	-	-	-	-	.	.	.

Compound activity deposited in PubChem by Johns Hopkins Ion Channel Center.
